# Laboratory results reported in ChEMBL document CHEMBL1124171, “Ergolines as selective 5-HT1 agonists” (J Med Chem, 1988).
# Key:
# [1] = (§1) Ratio of affinity towards 5-HT1 to 5-HT2 receptor
# Outline: (§2)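 Frontal cortex from male Wistar rats (140–160 g), homogenate pellet in 0.05 M Tris with 10 μM pargyline and 4 mM Ca²⁺, 250–350 μg protein/sample. 5-HT1: 2 nM [³H]-5-HT, nonspecific with 10 μM 5-HT. […] Eleven concentrations, 0.1–10 000 nM, in duplicate. IC50 from curve fitting of specific binding.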
# [2] = molecular target: T1, Serotonin 1 (5-HT1) receptor (Rattus norvegicus, UniProt P28564+P30940+P19327+P28565); test: Tested for its binding affinity towards 5-hydroxytryptamine 1 receptor in rat cortical membrane homogenates using radioligand ([3H]5-HT) binding assay.; format: cell membranes; outline: as §2
# [3] = molecular target: Serotonin 2 (5-HT2) receptor (Rattus norvegicus, UniProt P30994+P08909+P14842); test: Binding affinity at 5-hydroxytryptamine 2 receptor from rat frontal cortex homogenates by [3H]-spiperone displacement.; format: tissue-based
# Rattus norvegicus [4] = test: Minimum effective dose required to increase (MED) corticosterone in rat serum, sc; format: functional; conditions: read-out: MED
# Outline: (§3)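 Male Wistar rats (~150 g). Compound in dilute HCl given sc at graded doses 1 h before decapitation. Whole-brain 5-HIAA measured by LC with electrochemical detection; serum corticosterone measured spectrofluorometrically. Minimum effective dose is the lowest dose giving a significant difference from control (P < 0.05).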
# [5] = molecular target: T1, Serotonin 1 (5-HT1) receptor; test: Binding affinity towards 5-hydroxytryptamine 1 receptor using [3H]5-HT as a radioligand from rat frontal cortex homogenates; format: tissue-based
# Rattus norvegicus [6] = test: Minimum effective dose required to suppressing (MED) 5HIAA concentration in rat when administered sc; format: functional; conditions: read-out: MED; outline: as §3
# Rattus norvegicus [7] = test: Effect on homovanillic acid concentration in rat striatum, after 10 mg/kg sc administration; format: functional; conditions: route subcutaneous
# Outline: (§4)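 Male Wistar rats (~150 g) were given drug or apomorphine HCl sc and decapitated 1 h later. Striatal DOPAC and HVA were quantified by LC with electrochemical detection. Results are mean ± SE, five rats/group, P < 0.05.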
# Rattus norvegicus [8] = test: Effect on 3,4-dihydroxyphenylacetic acid concentration in rat striatum, after 10 mg/kg sc administration; format: functional; conditions: route subcutaneous; outline: as §4
# Rattus norvegicus [9] = test: Effect on homovanillic acid concentration in rat striatum, after 3 mg/kg sc administration; format: functional; conditions: route subcutaneous; outline: as §4
# Rattus norvegicus [10] = test: Effect on homovanillic acid concentration in rat striatum, after 1 mg/kg sc administration; format: functional; conditions: route subcutaneous; outline: as §4
# Rattus norvegicus [11] = test: Effect on 3,4-dihydroxyphenylacetic acid concentration in rat striatum, after 3 mg/kg sc administration; format: functional; conditions: route subcutaneous; outline: as §4
# Rattus norvegicus [12] = test: Effect on 3,4-dihydroxyphenylacetic acid concentration in rat striatum, after 1 mg/kg sc administration; format: functional; conditions: route subcutaneous; outline: as §4
# [13] = molecular target: T1, Serotonin 1 (5-HT1) receptor; test: Binding affinity towards 5-hydroxytryptamine 1 receptor in rat frontal cortex homogenates using [3H]5-HT as a radioligand; format: tissue-based
# Outline: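 Frontal cortex from male Wistar rats (140–160 g), pellet in 0.05 M Tris with 10 μM pargyline and 4 mM Ca²⁺, 250–350 μg protein/sample. 2 nM [³H]-5-HT; nonspecific binding with 10 μM 5-HT; specific binding = total minus nonspecific. Eleven test concentrations, 0.1–10 000 nM, in duplicate.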
# [14] = as §1; format: functional; outline: as §2
# Rattus norvegicus [15] = species on record: Rattus norvegicus; test: Effect of fluoxetine on the elevation of serum corticosterone at a dose 100 ug/mL, Fluoxetine pretreament; format: functional, organism-based
# Outline: (§5)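 Rats got fluoxetine HCl (10 mg/kg, ip) or no pretreatment. 16 h later, drug (0.3 mg/kg, sc, dilute HCl) or p-chloroamphetamine HCl (2.5 mg/kg, ip) was given, with decapitation 1 h after. Serum corticosterone was measured spectrofluorometrically. Results are mean ± SE, five male Wistar rats/group, P < 0.05.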
# Rattus norvegicus [16] = species on record: Rattus norvegicus; test: Effect of fluoxetine on the elevation of serum corticosterone at a dose 100 ug/mL, No pretreatment; format: functional, organism-based; outline: as §5
# Rattus norvegicus [17] = species on record: Rattus norvegicus; test: Effect of […] on the elevation of serum corticosterone at a dose 100 ug/mL PCPA pretreament; format: functional, organism-based
# Outline: as §5, with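 “p-chlorophenylalanine (300” for “fluoxetine HCl (10”, “24” for “16”, “and rats were killed” for “with decapitation”, “rats/group.” for “rats/group, P < 0.05.”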
# Rattus norvegicus [18] = species on record: Rattus norvegicus; test: Effect of […] on the elevation of serum corticosterone at a dose 100 ug/mL No pretreatment; format: functional, organism-based
# Outline: as §5, with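 “p-chlorophenylalanine (300” for “fluoxetine HCl (10”, “24” for “16”, “and rats were killed” for “with decapitation”, “rats/group.” for “rats/group, P < 0.05.”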
SMILES,Selectivity ratio [1],IC50 [2],IC50 [3],also measured
C[C@@H]1C=C2c3cccc4[nH]cc(c34)C[C@H]2N(C)C1,22,5 nM,110 nM,
CSC[C@@H]1C=C2c3cccc4c3[C@@H](CN4)C[C@H]2N(C)C1,66,,1330 nM,minimal effective dose (Rattus norvegicus [4]): 1 mg/kg; IC50 [5]: 20 nM; minimal effective dose (Rattus norvegicus [6]): 0.1 mg/kg
CN1CCc2cccc3c2[C@H]1Cc1ccc(O)c(O)c1-3 [APOMORPHINE],,,,HVA (Rattus norvegicus [7]): 0.91; DOPAC (Rattus norvegicus [8]): 1.73; HVA (Rattus norvegicus [9]): 1.14; HVA (Rattus norvegicus [10]): 1.59; DOPAC (Rattus norvegicus [11]): 2.33; DOPAC (Rattus norvegicus [12]): 2.97
C[C@H]1C=C2c3cccc4[nH]cc(c34)C[C@H]2N(C)C1,1,80 nM,130 nM,
C=C1C=C2c3cccc4[nH]cc(c34)C[C@H]2N(C)C1,7,20 nM,140 nM,
CN1C[C@H](CC#N)C=C2c3cccc4c3[C@@H](CN4)C[C@H]21,106,20 nM,2120 nM,minimal effective dose (Rattus norvegicus [4]): 0.1 mg/kg; minimal effective dose (Rattus norvegicus [6]): 0.1 mg/kg
C[C@@H]1C[C@@H]2c3cccc4c3[C@@H](CN4)C[C@H]2N(C)C1,11,,4220 nM,IC50 [13]: 390 nM
CC1=C[C@@H]2c3cccc4c3[C@@H](CN4)C[C@H]2N(C)C1,14,,1850 nM,IC50 [13]: 130 nM
CN1C[C@H](CO)C=C2c3cccc4[nH]cc(c34)C[C@H]21,11,15 nM,160 nM,
CCCN1C[C@H](C)C=C2c3cccc4c3[C@@H](CN4)C[C@H]21,> 5,240 nM,> 1000 nM,
COC(=O)[C@@H]1C=C2c3cccc4c3[C@@H](CN4)C[C@H]2N(C)C1,40,40 nM,1620 nM,
CN1C[C@H](CSc2ccccc2)C=C2c3cccc4c3[C@@H](CN4)C[C@H]21,26,8 nM,210 nM,
C[C@H]1C=C2c3cccc4c3[C@@H](CN4)C[C@H]2N(C)C1,,,> 1000 nM,minimal effective dose (Rattus norvegicus [4]): 0.003 mg/kg; Selectivity ratio [14]: > 50; IC50 [5]: 20 nM; minimal effective dose (Rattus norvegicus [6]): 0.001 mg/kg
CN1C[C@H](CO)C[C@@H]2c3cccc4[nH]cc(c34)C[C@H]21,4,,450 nM,IC50 [5]: 120 nM
CC(N)Cc1ccc(Cl)cc1 (configuration not stated),,,,Serum corticosterone (Rattus norvegicus [15]): 29.5 µg/mL; Serum corticosterone (Rattus norvegicus [16]): 69.4 µg/mL; Serum corticosterone (Rattus norvegicus [17]): 14.9 µg/mL; Serum corticosterone (Rattus norvegicus [18]): 51.1 µg/mL
CN1C[C@H](CO)C=C2c3cccc4c3[C@@H](CN4)C[C@H]21,102,,2650 nM,minimal effective dose (Rattus norvegicus [4]): 0.1 mg/kg; IC50 [5]: 26 nM; minimal effective dose (Rattus norvegicus [6]): 1 mg/kg
C=C1C=C2c3cccc4c3[C@@H](CN4)C[C@H]2N(C)C1,48,,3820 nM,IC50 [5]: 80 nM
CN1C[C@H](CSc2ccccn2)C=C2c3cccc4c3[C@@H](CN4)C[C@H]21,28,3 nM,110 nM,
C[C@@H]1C=C2c3cccc4c3[C@H](C[C@H]2N(C)C1)CN4C,8,160 nM,1250 nM,
CC1=C[C@@H]2c3cccc4[nH]cc(c34)C[C@H]2N(C)C1 [AGROCLAVINE],2,140 nM,270 nM,
